Results taken from article PMC2804977 (Biochemical and biophysical research communications, 2009).

Tests used:
15F3 of Fn [1] = biological target: T1, 15F3 of Fn (Rattus norvegicus, UniProt P04937); assay: Intrinsic Trp fluorescence quenching titration of 15F3; type: binding
T1 sequence (P04937 2193-2286 limits assumed): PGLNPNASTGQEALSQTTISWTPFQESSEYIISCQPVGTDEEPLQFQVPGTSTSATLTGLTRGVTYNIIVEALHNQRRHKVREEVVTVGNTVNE
Method in brief: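 Titration of the rat Fn 15th type III module (1 μM) with varied test peptide concentrations; intrinsic Trp emission spectra recorded after 5 min. Intensity at 350 nm was fitted to derive KD. Data were corrected for dilution and inner-filter effect.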

15F3 of Fn [2] = biological target: T1, 15F3 of Fn; assay: Stopped-flow binding kinetics with 15F3; settings: 25 °C
Method in brief: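 Rat Fn 15th type III module (1 μM) in PBS was rapidly mixed with test peptide (25–400 μM, at least 25-fold excess for pseudo-first-order conditions). Trp emission above 320 nm (295 nm excitation, 320 nm cut-off filter) was recorded at 25 °C, 1000 points per trace. Averaged traces were fitted single-exponentially for kobs; kobs versus peptide concentration gave kon and koff. Three experiments were averaged.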

LIPAD
affinity for 15F3 (15F3 of Fn [1]): moderate affinity | binding kinetics to 15F3 (15F3 of Fn [2]): slow binding kinetics
